Measurements collected from several papers.
Target: Serine/threonine-protein kinase 17A (STK17A, Homo sapiens, UniProt Q9UEE5)
Sequence (Q9UEE5 1-414, as in one of the studies): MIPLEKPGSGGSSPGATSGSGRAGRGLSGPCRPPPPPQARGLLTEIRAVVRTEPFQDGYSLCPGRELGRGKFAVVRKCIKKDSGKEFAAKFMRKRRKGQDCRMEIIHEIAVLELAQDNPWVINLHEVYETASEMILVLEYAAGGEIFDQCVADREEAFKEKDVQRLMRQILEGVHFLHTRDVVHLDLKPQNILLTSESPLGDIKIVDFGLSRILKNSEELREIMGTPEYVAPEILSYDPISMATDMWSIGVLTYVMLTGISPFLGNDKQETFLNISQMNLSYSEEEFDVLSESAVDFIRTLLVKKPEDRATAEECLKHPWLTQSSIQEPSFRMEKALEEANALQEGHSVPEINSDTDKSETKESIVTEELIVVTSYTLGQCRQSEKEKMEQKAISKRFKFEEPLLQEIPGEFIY

`O=C(NCCCN1CCOCC1)c1ccc(Nc2ncc(Cl)c(-c3ccc(Cl)s3)n2)cc1` has a remaining binding of 0.85% (binding, competition with immobilised ligand; 1 µM).
`CN(c1nccc(-c2cnn3ncccc23)n1)C1CC1` gave a remaining binding of 100% (binding; 1 µM).
For `CNC(=O)Nc1ccc2c(c1)CC[C@@]21OC(=O)N(CC(=O)N(Cc2ccc(F)cc2)[C@@H](C)C(F)(F)F)C1=O`, the remaining binding was 100% (cell-free assay, competition with immobilised ligand; 1 µM).
For `COc1ccnn2ncc(-c3ccnc(N(C)C)n3)c12`, the remaining binding was 96% (binding; 1 µM).
For `O=C(Nc1cccnn1)N1CCC(=Cc2cccc(Oc3ccc(C(F)(F)F)cn3)c2)CC1`, the remaining binding was 79% (cell-free assay, competition with immobilised ligand; 1 µM).
`O=C(NCCCN1CCOCC1)c1ccc(Nc2nccc(-c3cc4ccccc4s3)n2)cc1` gave a remaining binding of 0% (binding, competition with immobilised ligand; 1 µM).
With `c1cncc(-c2cccc(Nc3nccc(NC4CCCCC4)n3)c2)c1` the remaining binding was 47% (binding, competition with immobilised ligand; 10 µM).
With `C=CC(=O)N1CCC(C(=O)NCC(=O)N2CCN(c3nc(-c4cnc(N)nc4C(F)F)nc(N4CCOCC4)n3)CC2)CC1` the remaining binding was 100% (binding, competition with immobilised ligand; 1 µM).
`CC1=C(C#N)[C@@H](c2ccc3[nH]nc(C)c3c2)C(C#N)=C(c2ccc(Cl)cc2)N1` gave a remaining binding of 100% (cell-free assay, competition with immobilised ligand; 1 µM).
`N[C@H]1CCN(c2nccc(-c3cnn4ncccc34)n2)C1` gave a remaining binding of 100% (binding; 1 µM).
With `COc1cnc(Nc2cccc(S(N)(=O)=O)c2)nc1N1CCN(c2ccccc2)CC1` the remaining binding was 100% (binding, competition with immobilised ligand; 1 µM).
For `FC(F)(F)Oc1cccc(-c2cnc3ccc(-c4ccncc4)nn23)c1`, the remaining binding was 12% (cell-free assay, competition with immobilised ligand; 5 µM).
`CSc1cccnc1N1CCN(Cc2nc3ccccc3[nH]2)CC1` has a remaining binding of 98% (cell-free assay, competition with immobilised ligand; 1 µM).
With `Cc1cnn2ncc(-c3ccnc(N(C)C)n3)c2c1` the remaining binding was 86% (binding; 1 µM).
The remaining binding of `Nc1ncc2c(n1)-c1c([nH]c3ccc(C#CC4CC4)cc13)CCCC2` is reported as 98% (binding, competition with immobilised ligand; 1 µM).
For `O=S(=O)(NC1CCC(c2cc(F)ccc2F)(S(=O)(=O)c2ccc(Cl)cc2)CC1)C(F)(F)F` (stereo not shown), the remaining binding was 86% (cell-free assay, competition with immobilised ligand; 1 µM).
`O=C(Nc1c[nH]nc1C(=O)NC1CCNCC1)c1cc(F)cc(F)c1` gave a remaining binding of 95% (binding, competition with immobilised ligand; 1 µM).
`CN(C)c1ncc(F)c(-c2cnn3ncccc23)n1` has a remaining binding of 95% (binding; 1 µM).
With `O=C(NCc1ncc(C(F)(F)F)cc1Cl)c1ccc2c(c1)C1(CCS(=O)(=O)CC1)[C@@H](C1CC1)N2S(=O)(=O)c1ccc(F)cc1` the remaining binding was 73% (cell-free assay, competition with immobilised ligand; 1 µM).
`C[C@@H]1CCN(c2nccc(-c3cnn4ncccc34)n2)C1` gave a remaining binding of 19% (binding; 1 µM).
For `COc1ccc2c(O[C@@H]3C[C@H]4C(=O)N[C@]5(C(=O)O)CC5/C=C\CCCCC[C@H](NC(=O)OC5CCCC5)C(=O)N4C3)cc(-c3csc(NC(=O)C(C)C)n3)nc2c1C` (stereo partly shown), the remaining binding was 99% (cell-free assay, competition with immobilised ligand; 1 µM).
For `O=C(c1ccc(Nc2ncc(Cl)c(-c3cc4ccccc4s3)n2)cc1)N1CCC(N2CCCC2)CC1`, the remaining binding was 0% (binding, competition with immobilised ligand; 1 µM).
